Here are results for four compounds from ChEMBL document CHEMBL2331212 (Bioorg Med Chem, 2013).

Values joined by “and” are separate entries in the source; they are usually repeats but may differ in a detail not shown here. Equal entries are not always repeated. Active and inactive are the calls of the source. The rule behind the calls is not given here.

Test [1] has as its target T1, D(2) dopamine receptor (Homo sapiens, UniProt P14416). Kind of test: Displacement of [3H]spiperone from human dopamine D2short receptor expressed in CHO cells. Format: cell-based. On the technique in general: Loss of bound radioactivity is the signal in a displacement assay; it reports binding, not function.
The next test addresses D(3) dopamine receptor (Homo sapiens, UniProt P35462). Put plainly: Displacement of [3H]spiperone from human dopamine D3 receptor expressed in CHO cells. Format: cell-based.
A further test deals with T2, D(4) dopamine receptor (Homo sapiens, UniProt P21917).
T2 sequence (P21917 whole entry): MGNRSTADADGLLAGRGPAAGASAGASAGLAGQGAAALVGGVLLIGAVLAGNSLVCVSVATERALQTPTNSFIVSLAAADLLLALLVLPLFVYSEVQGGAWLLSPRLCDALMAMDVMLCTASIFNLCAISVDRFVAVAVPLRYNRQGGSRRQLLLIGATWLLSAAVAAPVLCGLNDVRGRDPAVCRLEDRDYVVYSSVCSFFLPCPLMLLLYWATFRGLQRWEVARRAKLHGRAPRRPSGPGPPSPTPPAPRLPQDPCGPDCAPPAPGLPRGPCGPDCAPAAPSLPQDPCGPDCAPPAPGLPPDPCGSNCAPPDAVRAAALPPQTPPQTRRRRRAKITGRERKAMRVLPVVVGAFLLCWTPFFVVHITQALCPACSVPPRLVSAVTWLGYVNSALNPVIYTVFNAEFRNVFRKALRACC
Put plainly: Displacement of [3H]spiperone from human dopamine D4.4 receptor expressed in CHO cells. The test is classed as cell-based.

Test [2] concerns the target T1, D(2) dopamine receptor. Put plainly: Displacement of [3H]spiperone from human dopamine D2long receptor expressed in CHO cells. The test is classed as cell-based.
Another test deals with D(1A) dopamine receptor (Bos taurus, UniProt Q95136). Kind of test: Displacement of [3H]SCH23390 from dopamine D1 receptor in bovine striatum. An outline of the steps:
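Bovine striatal homogenate was incubated with [3H]SCH 23390 and test compounds under the same binding conditions as the D2-family assays. Competition curves were fitted by sigmoid non-linear regression with logEC50 and Hill coefficient free. EC50 was converted to Ki by Cheng–Prusoff. Each experiment was run in triplicate.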

The target of test [3] is T3, D(4) dopamine receptor (Homo sapiens) (UniProt P21917).
T3 sequence (whole entry): T2 sequence (P21917 whole entry)
Kind of test: Partial agonist activity at human D4.4 receptor expressed in CHO cells assessed as inhibition of forskolin-stimulated cAMP accumulation after 20 mins by luminescence assay relative to quinpirole. The test is classed as functional, cell-based. The gist of the method: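 CHO cells expressing D4.4 were seeded 24 h ahead at 10,000 cells/well and washed with Krebs Ringer buffer, pH 7.4. Cells were exposed to graded compound concentrations with forskolin for 20 min at 25 °C. cAMP was read by cAMP-Glo luminescence, a PKA–luciferase readout. Quinpirole served as the reference full agonist. EC50 and Emax were taken from at least three experiments, each in triplicate.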

For test [4], the target named is T3, D(4) dopamine receptor (Homo sapiens). Kind of test: Antagonist activity at human D4.4 receptor expressed in CHO cells assessed as inhibition of quinpirole-induced reduction in cAMP accumulation after 20 mins by luminescence assay. The test is classed as functional, cell-based.

Sequence of D(3) dopamine receptor (P35462 whole entry): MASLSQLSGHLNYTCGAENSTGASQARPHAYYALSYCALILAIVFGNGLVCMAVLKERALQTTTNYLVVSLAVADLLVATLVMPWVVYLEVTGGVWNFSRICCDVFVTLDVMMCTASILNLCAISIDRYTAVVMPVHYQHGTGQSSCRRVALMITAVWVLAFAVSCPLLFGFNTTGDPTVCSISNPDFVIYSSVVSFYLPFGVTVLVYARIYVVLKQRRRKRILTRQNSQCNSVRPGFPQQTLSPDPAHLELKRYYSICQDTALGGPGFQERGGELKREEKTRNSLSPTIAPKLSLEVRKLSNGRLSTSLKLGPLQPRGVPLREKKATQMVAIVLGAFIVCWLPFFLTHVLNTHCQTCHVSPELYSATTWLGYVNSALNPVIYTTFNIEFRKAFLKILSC
T1 sequence (P14416 whole entry): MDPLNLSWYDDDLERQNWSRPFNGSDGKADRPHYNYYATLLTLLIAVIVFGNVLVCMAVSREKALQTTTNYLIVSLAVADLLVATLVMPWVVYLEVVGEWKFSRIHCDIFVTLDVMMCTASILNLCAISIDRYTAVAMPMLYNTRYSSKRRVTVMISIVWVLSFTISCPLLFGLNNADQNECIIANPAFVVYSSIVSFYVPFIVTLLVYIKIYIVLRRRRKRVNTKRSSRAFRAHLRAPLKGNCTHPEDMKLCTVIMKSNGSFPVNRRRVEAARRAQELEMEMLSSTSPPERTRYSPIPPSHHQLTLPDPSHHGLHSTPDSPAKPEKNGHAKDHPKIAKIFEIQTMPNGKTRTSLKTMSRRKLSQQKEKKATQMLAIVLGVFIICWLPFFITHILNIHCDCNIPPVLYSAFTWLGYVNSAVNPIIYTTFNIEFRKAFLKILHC
Sequence of D(1A) dopamine receptor (Q95136 whole entry): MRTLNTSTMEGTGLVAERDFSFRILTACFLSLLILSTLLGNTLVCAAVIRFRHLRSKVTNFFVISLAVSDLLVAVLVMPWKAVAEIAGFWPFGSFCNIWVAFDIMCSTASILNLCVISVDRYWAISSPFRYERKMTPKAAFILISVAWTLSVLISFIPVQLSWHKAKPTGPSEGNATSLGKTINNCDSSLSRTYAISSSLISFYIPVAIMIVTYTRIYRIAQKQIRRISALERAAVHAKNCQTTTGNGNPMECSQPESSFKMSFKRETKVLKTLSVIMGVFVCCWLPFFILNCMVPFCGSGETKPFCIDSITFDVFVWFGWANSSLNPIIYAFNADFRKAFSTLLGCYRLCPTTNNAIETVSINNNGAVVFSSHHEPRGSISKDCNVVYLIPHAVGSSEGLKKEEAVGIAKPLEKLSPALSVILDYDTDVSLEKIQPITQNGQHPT

One may read the Ki as a dissociation constant, usually derived from enzyme kinetics or from competition with a known ligand. The low end stands for higher affinity, the high end for lower affinity. As to `c1ccc(-n2cc(CN3CCN(c4cc5ccc4CCc4ccc(cc4)CC5)CC3)cn2)cc1`, the Ki at D(2) dopamine receptor [1] came to 0.028 µM; at D(3) dopamine receptor, 0.018 µM; on D(4) dopamine receptor, 0.045 µM; on D(2) dopamine receptor [2], 0.039 µM; at D(1A) dopamine receptor, 2.6 µM.

Consider `c1ccc(N2CCN(Cc3cnn(-c4ccccc4)c3)CC2)cc1`, for which, in test [3], the Efficacy worked out at 40%. The same compound had a Ki on D(1A) dopamine receptor of 1.6 µM.

The compound `NCCc1ccc(O)c(O)c1` [DOPAMINE] registered a Ki at D(1A) dopamine receptor of 0.44 µM.

Regarding `c1ccc(N2CCN(Cc3cnn(-c4cc5ccc4CCc4ccc(cc4)CC5)c3)CC2)cc1`, the Ki on D(2) dopamine receptor [1] is 0.033 µM and 0.24 µM; at D(3) dopamine receptor, 0.02 µM and 0.023 µM; on D(4) dopamine receptor, 0.0025 µM and 0.0045 µM; on D(2) dopamine receptor [2] it was 0.055 µM and 0.35 µM; at D(1A) dopamine receptor, 1.5 µM and 1.7 µM. Further, the Efficacy in test [3] stood at 19%. The inhibition result in test [4] was “Active”.
